Source: publication PMC9037807 (RSC Advances, 2021)

How the values were obtained:
ovine COX-2 = target: T1, ovine COX-2 (Ovis aries, UniProt P79208); test: In vitro cyclooxygenase; type: biochemical; conditions: for Selectivity index (SI): COX-1 IC50/COX-2 IC50
T1 sequence (P79208 17-603): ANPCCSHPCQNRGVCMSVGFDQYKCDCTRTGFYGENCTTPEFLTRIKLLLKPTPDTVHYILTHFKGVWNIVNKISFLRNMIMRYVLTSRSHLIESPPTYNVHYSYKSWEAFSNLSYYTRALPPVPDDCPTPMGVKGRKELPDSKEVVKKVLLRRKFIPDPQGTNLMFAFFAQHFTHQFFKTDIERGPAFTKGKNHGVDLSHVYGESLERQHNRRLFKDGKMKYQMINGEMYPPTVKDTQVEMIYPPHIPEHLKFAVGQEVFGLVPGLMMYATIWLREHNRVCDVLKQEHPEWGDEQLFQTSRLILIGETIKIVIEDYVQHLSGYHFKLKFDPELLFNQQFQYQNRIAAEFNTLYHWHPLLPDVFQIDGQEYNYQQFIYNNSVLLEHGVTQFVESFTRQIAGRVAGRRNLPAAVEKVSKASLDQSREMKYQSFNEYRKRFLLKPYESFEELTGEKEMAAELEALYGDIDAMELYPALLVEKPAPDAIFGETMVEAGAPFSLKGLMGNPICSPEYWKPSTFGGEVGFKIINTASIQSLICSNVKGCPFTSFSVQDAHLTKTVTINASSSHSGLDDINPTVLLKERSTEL

ovine COX-1 = target: T2, ovine COX-1 (Ovis aries, UniProt P05979); test: In vitro cyclooxygenase; type: biochemical
T2 sequence (P05979 25-600): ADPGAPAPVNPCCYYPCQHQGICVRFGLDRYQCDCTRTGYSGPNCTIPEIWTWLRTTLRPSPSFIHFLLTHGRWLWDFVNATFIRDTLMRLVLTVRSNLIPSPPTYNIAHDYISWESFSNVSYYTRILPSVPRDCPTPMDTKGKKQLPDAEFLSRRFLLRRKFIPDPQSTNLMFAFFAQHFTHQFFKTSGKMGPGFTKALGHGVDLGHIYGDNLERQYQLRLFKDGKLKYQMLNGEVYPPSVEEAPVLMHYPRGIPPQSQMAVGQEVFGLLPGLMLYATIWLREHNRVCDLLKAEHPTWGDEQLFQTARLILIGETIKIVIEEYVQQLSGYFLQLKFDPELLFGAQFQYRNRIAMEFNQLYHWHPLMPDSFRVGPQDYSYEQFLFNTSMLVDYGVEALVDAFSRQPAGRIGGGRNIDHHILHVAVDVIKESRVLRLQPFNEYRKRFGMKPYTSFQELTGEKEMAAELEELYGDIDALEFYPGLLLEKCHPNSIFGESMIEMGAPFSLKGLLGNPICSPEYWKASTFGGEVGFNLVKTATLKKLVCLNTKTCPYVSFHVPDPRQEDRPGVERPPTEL

[1] = test system: carrageenan-induced rat paw edema; test: Carrageenan-induced rat paw edema model; type: in vivo; conditions: 10 mg kg−1 po, n = 4; for Edema inhibition %, 1 h / Edema thickness ± SEM, 1 h: 1 h after carrageenan injection; for Edema inhibition %, 3 h / Edema thickness ± SEM, 3 h: 3 h after carrageenan injection; for Edema inhibition %, 6 h / Edema thickness ± SEM, 6 h: 6 h after carrageenan injection
Procedure, shortened: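 Rats were dosed orally with test compound (10 mg kg−1) in 5% aqueous DMSO (v/v). […] Thirty minutes after dosing, 0.02 ml of 1% carrageenan was injected sub-plantar. Paw thickness was measured 1, 3 and 6 h after injection, and edema inhibition % was calculated from paw thickness.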

rat stomach = test: Ulcerogenic liability; type: in vivo; conditions: rats sacrificed 4 h after drug administration
rat's stomach = test: Histo-pathological study of glandular and non-glandular stomach; type: in vivo; conditions: text description

Row | SMILES | IC50 (ovine COX-2) [µM] | Selectivity index (SI) (ovine COX-2) | IC50 (ovine COX-1) [µM] | Severity of histopathological lesions of the stomach (in words) (rat's stomach) | Edema inhibition %, 1 h [1] [%] | Edema thickness ± SEM, 1 h [1] [mm] | Edema inhibition %, 3 h [1] [%] | Edema thickness ± SEM, 3 h [1] [mm] | Edema inhibition %, 6 h [1] [%] | Edema thickness ± SEM, 6 h [1] [mm] | Ulcer index, mean (rat stomach) [mm]
1 | CS(=O)(=O)c1ccc(-c2nc3cc(Cl)ccc3n2CC(=O)N/N=C/c2ccc(Cl)cc2)cc1 [11f, (E)-N′-(4-Chlorobenzylidene)-2-(5-chloro-2-(4-(methylsulfonyl)phenyl)-1H-benzo[d]imidazol-1-yl) acetohydrazide] | 0.13 | 79 | 10.2 | – | 78 | 0.577 ± 0.020 | 80 | 0.449 ± 0.008 | 90 | 0.191 ± 0.011 | –
2 | COc1ccc(/C=N/NC(=O)Cn2c(-c3ccc(S(C)(=O)=O)cc3)nc3cc(Cl)ccc32)cc1 [11g, (E)-N′-(4-Methoxybenzylidene)-2-(5-chloro-2-(4-(methylsulfonyl)phenyl)-1H-benzo[d]imidazol-1-yl) acetohydrazide] | 0.13 | 67 | 8.74 | – | 61 | 1.017 ± 0.007 | 65 | 0.785 ± 0.018 | 78 | 0.410 ± 0.018 | –
3 | CS(=O)(=O)c1ccc(-c2nc3cc(Cl)ccc3n2CC(=O)N/N=C/c2ccc(F)cc2)cc1 [11h, (E)-N′-(4-Fluorobenzylidene)-2-(5-chloro-2-(4-(methylsulfonyl)phenyl)-1H-benzo[d]imidazol-1-yl) acetohydrazide] | 0.22 | 36 | 7.98 | – | 50 | 1.30 ± 0.079 | 52 | 1.063 ± 0.020 | 60 | 0.754 ± 0.026 | –
4 | C/C(=N\NC(=O)Cn1c(-c2ccc(S(C)(=O)=O)cc2)nc2ccccc21)c1ccc(Cl)cc1 [12b, (E)-N′-(1-(4-Chlorophenyl)ethylidene)-2-(2-(4-(methylsulfonyl)phenyl)-1H-benzo[d]imidazol-1-yl) acetohydrazide] | 0.1 | 125 | 12.5 | – | 80 | 0.522 ± 0.009 | 89 | 0.240 ± 0.014 | 95 | 0.104 ± 0.005 | –
5 | Cc1ccc(-c2cc(C(F)(F)F)nn2-c2ccc(S(N)(=O)=O)cc2)cc1 [Celecoxib, celecoxib, reference compound] | – | – | – | mild lesions | 74 | 0.690 ± 0.017 | 94 | 0.142 ± 0.009 | 96 | 0.070 ± 0.005 | 3.5
6 | COc1ccc2c(c1)c(CC(=O)O)c(C)n2C(=O)c1ccc(Cl)cc1 [Indomethacin, indomethacin, reference compound] | – | – | – | severe lesions | – | – | 96 | 0.083 ± 0.005 | 97 | 0.051 ± 0.004 | 13

Now from value to molecule, other results behind:

Row | IC50 (ovine COX-2) [µM] | Selectivity index (SI) (ovine COX-2) | IC50 (ovine COX-1) [µM] | Severity of histopathological lesions of the stomach (in words) (rat's stomach) | SMILES | Edema inhibition %, 1 h [1] [%] | Edema thickness ± SEM, 1 h [1] [mm] | Edema inhibition %, 3 h [1] [%] | Edema thickness ± SEM, 3 h [1] [mm] | Edema inhibition %, 6 h [1] [%] | Edema thickness ± SEM, 6 h [1] [mm] | Ulcer index, mean (rat stomach) [mm]
7 | 0.19 | 52 | 9.87 | – | CS(=O)(=O)c1ccc(-c2nc3ccccc3n2CC(=O)N/N=C/c2ccccc2)cc1 [11a, (E)-N′-Benzylidene-2-(2-(4-(methylsulfonyl)phenyl)-1H-benzo[d]imidazol-1-yl) acetohydrazide] | 60 | 1.048 ± 0.027 | 64 | 0.812 ± 0.037 | 69 | 0.578 ± 0.049 | –
8 | 0.11 | 103 | 11.3 | – | COc1ccc(/C=N/NC(=O)Cn2c(-c3ccc(S(C)(=O)=O)cc3)nc3ccccc32)cc1 [11c, (E)-N′-(4-Methoxybenzylidene)-2-(2-(4-(methylsulfonyl)phenyl)-1H-benzo[d]imidazol-1-yl) acetohydrazide] | 81 | 0.487 ± 0.019 | 92 | 0.181 ± 0.013 | 93 | 0.130 ± 0.010 | –
9 | 0.12 | 85 | 10.2 | – | CS(=O)(=O)c1ccc(-c2nc3ccccc3n2CC(=O)N/N=C/c2ccc(F)cc2)cc1 [11d, (E)-N′-(4-Fluorobenzylidene)-2-(2-(4-(methylsulfonyl)phenyl)-1H-benzo[d]imidazol-1-yl) acetohydrazide] | – | – | 81 | 0.427 ± 0.017 | 90 | 0.183 ± 0.014 | –
10 | 0.11 | 102 | 11.2 | – | Cc1ccc2c(c1)nc(-c1ccc(S(C)(=O)=O)cc1)n2CC(=O)N/N=C/c1ccc(Cl)cc1 [11j, (E)-N′-(4-Chlorobenzylidene)-2-(5-methyl-2-(4-(methylsulfonyl)phenyl)-1H-benzo[d]imidazol-1-yl) acetohydrazide] | 81 | 0.505 ± 0.022 | 91 | 0.194 ± 0.018 | 93 | 0.129 ± 0.008 | –
11 | 0.34 | 23 | 7.96 | – | Cc1ccc2c(c1)nc(-c1ccc(S(C)(=O)=O)cc1)n2CC(=O)N/N=C/c1ccc(F)cc1 [11l, (E)-N′-(4-Fluorobenzylidene)-2-(5-methyl-2-(4-(methylsulfonyl)phenyl)-1H-benzo[d]imidazol-1-yl) acetohydrazide] | 47 | 1.378 ± 0.009 | 51 | 1.102 ± 0.086 | 55 | 0.860 ± 0.010 | –
12 | 0.28 | 32 | 8.97 | – | C/C(=N\NC(=O)Cn1c(-c2ccc(S(C)(=O)=O)cc2)nc2ccccc21)c1ccccc1 [12a, (E)-2-(2-(4-(Methylsulfonyl)phenyl)-1H-benzo[d]imidazol-1-yl)-N′-(1-phenylethylidene) acetohydrazide] | 50 | 1.308 ± 0.101 | 54 | 1.017 ± 0.024 | 60 | 0.766 ± 0.006 | –
13 | 0.19 | 57 | 10.9 | – | C/C(=N\NC(=O)Cn1c(-c2ccc(S(C)(=O)=O)cc2)nc2cc(C)ccc21)c1ccc(Cl)cc1 [12f, (E)-N′-(1-(4-Chlorophenyl)ethylidene)-2-(5-methyl-2-(4-(methylsulfonyl)phenyl)-1H-benzo[d]imidazol-1-yl) acetohydrazide] | 60 | 1.038 ± 0.014 | 64 | 0.801 ± 0.013 | 70 | 0.563 ± 0.012 | –
